Hck Nef HTS – blocks Nef-activated human Hck kinase. P08631. Recombinant Hck-YEEI plus Nef, Z-Lyte FRET kinase assay. inhibition, % at 20 µM. 220,000 compounds, 0.68% hits;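 active means Hck-Nef kinase inhibition above about 50%, limit read from the data; inactive means inhibition below that limit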
14-3-3 Bad inh – disrupts binding of bovine 14-3-3 zeta to phospho-Bad peptide | 220,000 compounds, 0.71% hits | P63103 | inhibition, % at 21.7 µM | TR-FRET 14-3-3zeta/Dy647-pBad peptide displacement, 1 h;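 active means inhibition above about 70%, limit read from the data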
Target sequence (P63103 whole entry, looked up): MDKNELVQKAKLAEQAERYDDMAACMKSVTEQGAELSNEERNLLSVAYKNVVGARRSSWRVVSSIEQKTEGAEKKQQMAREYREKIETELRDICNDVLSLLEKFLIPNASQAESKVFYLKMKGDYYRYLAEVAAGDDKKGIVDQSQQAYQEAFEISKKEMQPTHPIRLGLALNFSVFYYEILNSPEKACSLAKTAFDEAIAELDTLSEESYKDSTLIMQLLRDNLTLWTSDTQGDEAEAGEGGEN
Biofilm kill mix – mixtures killing C. albicans biofilm. inhibition, % at 7.6 µM. AID 1242. 120,000 compounds, 0.02% hits. C. albicans biofilm persisters + clotrimazole, fluorescence viability; primary screen in compound mixtures of four per well;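 further: compounds exposed to preformed 24 h biofilms for 48 h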
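Assay system: C. albicans biofilms / Medium: RPMI/MOPS medium, pH 7.0 / Schedule: biofilm formation 24 h, compound exposure 48 h, 37 °C / Measured by: Alamar Blue fluorescence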
p97 ATPase inh – human p97 ATPase inhibition. P55072. recombinant p97 ATPase, Kinase-Glo ATP luminescence, 3 h. inhibition, % at 8 µM. 220,000 compounds, 0.42% hits; in the data active means inhibition above about 15%
PERK inh – human PERK inhibition, primary cell-based screen; Q9NZJ5; 220,000 compounds, 0.17% hits; CHO PERK-DD fusion, SEAP luminescence translation reporter; inhibition, % at 5.6 µM;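 active means inhibition above the mean inhibition of all tested compounds plus 3 SD, set separately per screening campaign, cut at about 2.9% in these data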;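 further: PERK kinase domain activated by AP20187 dimerizer at 100 nM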
eIF4E 4G PPI – inhibitors of eIF4E and eIF4G interaction in translation initiation. inhibition, % at 21.7 µM. P63073+Q04637. 220,000 compounds, 0.37% hits. TR-FRET eIF4E-eIF4GI(517-606) binding, 2 h;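 active means inhibition above about 30%, limit read from the data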
Numbers stand for hits; i = inactive; nt = no result shown; + = active, no number; [ ] = dose if it differs, or a comment. Compounds with a hit are over-represented: about 2.2% of the library has one in this group of screens.

SMILES	Hck Nef HTS	14-3-3 Bad inh	Biofilm kill mix	p97 ATPase inh	PERK inh	eIF4E 4G PPI
Cc1nn(CC(=O)Nc2sc3c(c2C#N)CCC(C(C)(C)C)C3)c(C)c1[N+](=O)[O-] (stereo not drawn)	i	i	nt	i	3.0	i
C[C@H](NC(=O)c1nc[nH]c1C(=O)N[C@@H](CCCCNC(=O)OC(C)(C)C)C(=O)OC(C)(C)C)c1ccccc1	i	i	i	nt	nt	i
COc1ccccc1CNC(=O)C1CC(c2c(Cl)cccc2Cl)=NO1 (stereo not drawn)	i	70	nt	i	i	i
COc1ccc(C(c2nnnn2Cc2cccs2)N2CCN(c3ccccc3F)CC2)cc1OC (stereo not drawn)	i	83	nt	i	i	i
CCOC(=O)CNc1nc(Cl)nc(Nc2ccc(C)cc2)n1	i	i	i	i	i	i
COc1cccc(CN(C)C(=O)c2ccc3nccnc3c2)c1	i	i	nt	i	i	i
Cc1cccc(N2CC(O)(c3cccs3)[N+]3=C2CCCCC3)c1 (stereo not drawn)	i	82.8	i	i	i	i
CCC(=O)Nc1ccc(F)c(Cl)c1	i	i	nt	i	i	i
COCC(=O)N(c1ccccc1)C(C)C(=O)OC (stereo not drawn)	i	i	i	i	i	i
COc1cc(NC(=S)Nc2ccccn2)cc(OC)c1	i	i	i	i	i	i
CCCOc1ccc(Oc2nc(-c3ccncc3)nc3ccccc23)cc1	i	i	i	i	i	i
C/C(=N\NC(N)=O)c1cccc(Cl)c1	i	75.2[fluorescence artefact?]	i	i	i	i
O=C(COC(=O)c1ccc(=O)[nH]c1)Nc1cccc(S(=O)(=O)N2CCOCC2)c1	i	i	i	i	2.9	i
Cc1ccc(-c2nc3c(c(=O)c4ccccc4n3C)c(=O)n2-c2ccccc2)cc1	i	i	i	i	i	i
O=C(c1ccc(F)cc1)C(CCCCCC(CN1CCOCC1)C(=O)c1ccc(F)cc1)CN1CCOCC1 (stereo not drawn)	i	70	nt	i	i	i
CCCCNC(=O)Oc1c(Br)cc2sc(=O)oc2c1Br	56.0	i	i	i	i	i
COc1ccc(C(=O)CNc2ccc(C)cc2C)cc1	i	i	i	i	i	i
CN(C)/C=C/C1=C([N+](=O)[O-])C(c2cccc([N+](=O)[O-])c2)NC(=O)N1 (stereo not drawn)	i	i	i	i	i	i
CCCc1cc(=O)oc2c(CN(CC)CC)c(O)c(Cl)cc12	+	i	i	i	i	i
N#Cc1c(N(CCO)CCO)nc(N)c2c(N)nc3c(c12)CC(=O)N3Cc1cccs1	i	i	i	29	i	i
O=C(CCC1CCCC1)N1CCC(N2CCN(c3ccccc3)CC2)CC1	i	i	nt	i	i	i
COc1ccc(C(=O)N(C)c2c(C)n(C)n(-c3ccccc3)c2=O)cc1OC	i	i	i	i	i	i
COc1cccc2cc(C(=O)NCC3CCCO3)c(=O)oc12 (stereo not drawn)	i	i	nt	i	i	i
CN1C(=S)N(c2cccnc2)C(=O)/C1=C\c1ccc(N(C)C)cc1	i	79	i	i	i	i
OCCN(Cc1ccccc1)Cc1cccc(Cl)c1Cl	i	88	nt	i	i	i
SMILES	Hck Nef HTS	14-3-3 Bad inh	Biofilm kill mix	p97 ATPase inh	PERK inh	eIF4E 4G PPI
O=S1(=O)N=C(Oc2cccc3ccccc23)c2ccccc21	i	86	i	i	i	i
CCCN1CCN(C(=O)CCCNC(=O)Cn2cnc3sc(C)c(C)c3c2=O)CC1	i	i	nt	i	i	36[fluorescence artefact?]
Cc1ccc(Cn2ncc3c(N4CCN(c5ccccc5C)CC4)ncnc32)cc1	i	i	nt	i	i	i
CC(C)CNC(=O)Cn1c(=O)c2c(ncn2CC(C)C)n(Cc2ccccc2)c1=O	i	90	i	i	i	i
Cc1cc(NC(=O)COC(=O)c2n[nH]c3ccccc23)no1	i	i	nt	i	i	i
OCCC1CN(Cc2ccc(Oc3ncccn3)cc2)CCN1C1CCCCC1 (stereo not drawn)	i	i	i	i	i	i
Cc1ccc2nc3c(cc(C(=O)NC4CCCC4)c(=N)n3CCCn3ccnc3)c(=O)n2c1	109.8	i	i	i	i	i
Cc1ccc(-n2nc(C)c3c(C(=O)OCC(=O)N(C)C4CCS(=O)(=O)C4)cc(-c4ccccc4)nc32)cc1 (stereo not drawn)	i	i	i	i	i	i
O=C(Nc1ccc(-c2nc3ccccc3s2)c(O)c1)C1=COCCO1	67.3	i	i	i	i	i
CCC(C)NC(=O)c1ccccc1-c1nc2ccccc2[nH]1 (stereo not drawn)	i	i	i	i	i	i
Cc1cccc2c(N=Nc3ccc(S(=O)(=O)Nc4ccc(Cl)cc4)cc3[N+](=O)[O-])c(O)[nH]c12	i	i	i	i	i	i
O=C(Cc1ccc(Cl)cc1)Nc1ccc(N2CCCC2)cc1	i	i	nt	i	i	i
